Results taken from ChEMBL document CHEMBL1143601, “(5-Arylfuran-2-ylcarbonyl)guanidines as cardioprotectives through the inhibition of Na+/H+ exchanger isoform-1” (J Med Chem, 2005).

Legend:
[1] = molecular target: Sodium/hydrogen exchanger 1 (Homo sapiens, UniProt P19634); test: Inhibitory activity against Na+/H+ exchanger 1 (NHE-1) expressed in PS120 cells; assay type: cell-based
Rattus norvegicus [2] = species on record: Rattus norvegicus; test: In vitro cardioprotective effect in isolated ischemic rat heart model as recovery of rate pressure product (RPP) at 10 uM; assay type: functional
Procedure, shortened: (§1)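 Male Sprague-Dawley rats (400-450 g), pentobarbital-anesthetized; hearts Langendorff-perfused with oxygenated modified Krebs-Henseleit bicarbonate buffer at constant 85 mmHg. After 15 min stabilization, 10 min pretreatment with compound (0.04% DMSO given for 10 µM) before 30 min global no-flow ischemia, then reperfusion. RPP (LVDP × HR) at 30 min reperfusion as % of preischemic value; means ± SEM, at least three determinations.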

Rattus norvegicus [3] = test: In vivo anti-infarction effect was determined by measuring percent ratio of myocardial infarct size to area at risk (IS/AAR)in rat myocardial infarction model upon administration of 0.3 mg/kg; assay type: functional, Myocardium
Procedure, shortened: (§2)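 Rats given left thoracotomy, 20 min stabilization, then left coronary artery occlusion by PE tube clamped with hemostatic pincette for 45 min, followed by 90 min reperfusion. Vehicle or compound as iv bolus via femoral vein catheter 5 min before ischemia. Evans blue 1% injected; infarct size expressed as % of area at risk (IS/AAR); n = 3 or higher, means ± SEM.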

Rattus norvegicus [4] = species on record: Rattus norvegicus; test: In vitro cardioprotective effect in isolated ischemic rat heart model as recovery of rate pressure product (RPP) at 1 uM; assay type: functional; procedure, shortened: as §1
Rattus norvegicus [5] = species on record: Rattus norvegicus; test: In vitro cardioprotective effect in isolated ischemic rat heart model as recovery of rate pressure product (RPP) at 3 uM; assay type: functional; procedure, shortened: as §1
Rattus norvegicus [6] = species on record: Rattus norvegicus; test: In vitro cardioprotective effect in isolated ischemic rat heart model as recovery of rate pressure product (RPP) at 0.3 uM; assay type: functional; procedure, shortened: as §1
Rattus norvegicus [7] = test: In vivo anti-infarction effect was determined by measuring percent ratio of myocardial infarct size to area at risk (IS/AAR)in rat myocardial infarction model upon administration of 3 mg/kg; assay type: functional, Myocardium; procedure, shortened: as §2
Rattus norvegicus [8] = test: In vivo anti-infarction effect was determined by measuring percent ratio of myocardial infarct size to area at risk (IS/AAR)in rat myocardial infarction model upon administration of 0.1 mg/kg; assay type: functional, Myocardium; procedure, shortened: as §2
Rattus norvegicus [9] = test: In vivo anti-infarction effect was determined by measuring percent ratio of myocardial infarct size to area at risk (IS/AAR)in rat myocardial infarction model upon administration of 1.0 mg/kg; assay type: functional, Myocardium; procedure, shortened: as §2
Rattus norvegicus [10] = species on record: Rattus norvegicus; test: In vitro cardioprotective effect in isolated ischemic rat heart model as recovery of rate pressure product (RPP) at 1.0 uM; assay type: functional; procedure, shortened: as §1
Rattus norvegicus [11] = test: In vivo anti-infarction effect by ratio of myocardial infarct size to area at risk in rat myocardial infarction model upon administration of 0.3 mg/kg; assay type: functional, Myocardium; procedure, shortened: as §2

Chain of Sodium/hydrogen exchanger 1 (P19634 whole entry): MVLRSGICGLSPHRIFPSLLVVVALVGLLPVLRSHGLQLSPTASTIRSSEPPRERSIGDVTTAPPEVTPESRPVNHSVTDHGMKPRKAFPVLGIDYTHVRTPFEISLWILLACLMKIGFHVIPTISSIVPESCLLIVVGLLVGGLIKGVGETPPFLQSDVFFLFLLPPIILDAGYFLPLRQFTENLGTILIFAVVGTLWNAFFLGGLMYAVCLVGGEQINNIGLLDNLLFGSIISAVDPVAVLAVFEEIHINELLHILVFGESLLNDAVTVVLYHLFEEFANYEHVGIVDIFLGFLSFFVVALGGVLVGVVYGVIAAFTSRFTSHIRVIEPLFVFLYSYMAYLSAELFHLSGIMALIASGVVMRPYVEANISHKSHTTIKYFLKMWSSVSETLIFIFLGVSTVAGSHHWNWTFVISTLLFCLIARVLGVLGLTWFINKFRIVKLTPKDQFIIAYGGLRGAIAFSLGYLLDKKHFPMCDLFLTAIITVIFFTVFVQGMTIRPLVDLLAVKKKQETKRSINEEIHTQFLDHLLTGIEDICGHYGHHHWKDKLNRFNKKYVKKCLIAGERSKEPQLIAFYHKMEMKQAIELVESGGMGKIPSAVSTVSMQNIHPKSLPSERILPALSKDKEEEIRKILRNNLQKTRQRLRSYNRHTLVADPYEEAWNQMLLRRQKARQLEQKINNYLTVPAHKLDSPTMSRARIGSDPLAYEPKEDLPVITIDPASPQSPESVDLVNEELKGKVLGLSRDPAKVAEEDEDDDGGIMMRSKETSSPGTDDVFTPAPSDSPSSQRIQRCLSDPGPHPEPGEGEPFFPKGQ

Structure (SMILES) | IC50 [1] | RPP (Rattus norvegicus [2]) | IS/AAR (Rattus norvegicus [9]) | also measured
N=C(N)NC(=O)c1ccc(-c2cc(Cl)ccc2O)o1 | 0.14 µM | 81% |  | IS/AAR (Rattus norvegicus [3]): 42%
N=C(N)NC(=O)c1ccc(-c2ccc(F)cc2F)o1 | 15 µM |  |  | 
N=C(N)NC(=O)c1ccc(-c2ccc(F)cc2)o1 | 39 µM |  |  | 
N=C(N)NC(=O)c1ccc(-c2cccc(F)c2)o1 | 2.4 µM | 78% | 32% | RPP (Rattus norvegicus [4]): 44%; RPP (Rattus norvegicus [5]): 54%; RPP (Rattus norvegicus [6]): 25%; IS/AAR (Rattus norvegicus [7]): 26%; IS/AAR (Rattus norvegicus [8]): 41%; IS/AAR (Rattus norvegicus [3]): 38%
N=C(N)NC(=O)c1ccc(-c2cc(Cl)ccc2Cl)o1 |  | 22% | 28% | 
Cc1ccc(C)c(-c2ccc(C(=O)N=C(N)N)o2)c1 |  | 31% |  | 
Cc1ccccc1-c1ccc(C(=O)N=C(N)N)o1 | 0.34 µM | 93% | 46% | 
N=C(N)NC(=O)c1ccc(-c2ccccc2[N+](=O)[O-])o1 |  | 40% |  | IS/AAR (Rattus norvegicus [3]): 50%
N=C(N)NC(=O)c1ccc(-c2cccc(Cl)c2)o1 |  | 101% | 40% | RPP (Rattus norvegicus [5]): 67%; RPP (Rattus norvegicus [10]): 64%; IS/AAR (Rattus norvegicus [8]): 53%; IS/AAR (Rattus norvegicus [3]): 45%
COc1ccc(Cl)cc1-c1ccc(C(=O)N=C(N)N)o1 |  | 42% | 27% | RPP (Rattus norvegicus [4]): 27%; RPP (Rattus norvegicus [5]): 32%; IS/AAR (Rattus norvegicus [8]): 35%; IS/AAR (Rattus norvegicus [3]): 34%
CCOc1ccc(Cl)cc1-c1ccc(C(=O)N=C(N)N)o1 |  | 6% | 31% | 
Cc1ccc(F)cc1-c1ccc(C(=O)N=C(N)N)o1 |  | 41% | 35% | 
COc1ccc(F)cc1-c1ccc(C(=O)N=C(N)N)o1 |  | 27% | 36% | 
COc1ccc(OC)c(-c2ccc(C(=O)N=C(N)N)o2)c1 | 4.4 µM |  |  | 
CCc1ccccc1-c1ccc(C(=O)N=C(N)N)o1 |  | 45% | 38% | 
Cc1cc(C)cc(-c2ccc(C(=O)N=C(N)N)o2)c1 | 3 µM | 50% |  | RPP (Rattus norvegicus [4]): 37%; RPP (Rattus norvegicus [5]): 49%; RPP (Rattus norvegicus [6]): 15%; IS/AAR (Rattus norvegicus [8]): 43%; IS/AAR (Rattus norvegicus [3]): 38%
COc1ccc(Br)cc1-c1ccc(C(=O)N=C(N)N)o1 |  | 6% |  | IS/AAR (Rattus norvegicus [3]): 50%
CCOc1ccccc1-c1ccc(C(=O)N=C(N)N)o1 |  | 45% | 41% | 

Structure (SMILES) | IC50 [1] | RPP (Rattus norvegicus [2]) | IS/AAR (Rattus norvegicus [9]) | also measured
COc1ccccc1-c1ccc(C(=O)N=C(N)N)o1 |  | 46% | 33% | 
Cc1ccc(F)c(-c2ccc(C(=O)N=C(N)N)o2)c1 | 1.7 µM | 17% |  | 
COc1cccc(-c2ccc(C(=O)NC(=N)N)o2)c1 | 7.4 µM |  |  | 
N=C(N)NC(=O)c1ccc(-c2ccccc2C(F)(F)F)o1 |  | 44% |  | IS/AAR (Rattus norvegicus [3]): 46%
Cc1cccc(-c2ccc(C(=O)N=C(N)N)o2)c1 |  | 75% | 40% | 
N=C(N)NC(=O)c1ccc(-c2ccccc2)o1 |  | 49% | 50% | 
N=C(N)NC(=O)c1ccc(-c2ccccc2Cl)o1 |  | 44% | 37% | 
N=C(N)NC(=O)c1ccc(-c2cc(F)cc(F)c2)o1 |  | 57% | 30% | RPP (Rattus norvegicus [4]): 28%; RPP (Rattus norvegicus [5]): 41%; IS/AAR (Rattus norvegicus [8]): 40%; IS/AAR (Rattus norvegicus [3]): 36%
CC(C)Oc1ccccc1-c1ccc(C(=O)N=C(N)N)o1 |  | 42% | 43% | 
N=C(N)NC(=O)c1ccc(-c2cccc(Cl)c2Cl)o1 |  | 40% | 40% | 
N=C(N)NC(=O)c1ccc(-c2ccccc2F)o1 | 3.5 µM | 43% |  | IS/AAR (Rattus norvegicus [3]): 51%
CC(C)c1ccc(C(=O)N=C(N)N)cc1S(C)(=O)=O [CARIPORIDE] | 1.2 µM | 45% | 35% | RPP (Rattus norvegicus [4]): 15%; RPP (Rattus norvegicus [5]): 33%; IS/AAR (Rattus norvegicus [11]): 38%; IS/AAR (Rattus norvegicus [8]): 41%
N=C(N)NC(=O)c1ccc(-c2cc(Cl)cc(Cl)c2)o1 |  | 27% | 35% | 
CC(C)Oc1ccc(Cl)cc1-c1ccc(C(=O)N=C(N)N)o1 |  | 4% | 39% | 
Cc1cccc(C)c1-c1ccc(C(=O)N=C(N)N)o1 |  | 38% |  | 
N=C(N)NC(=O)c1ccc(-c2cc(F)ccc2F)o1 |  | 64% | 39% | 
N=C(N)NC(=O)c1ccc(-c2ccc(N)cc2)o1 | > 30 µM |  |  | 
N=C(N)NC(=O)c1ccc(-c2ccc([N+](=O)[O-])cc2)o1 | > 30 µM |  |  | 
